Data as given in ChEMBL document CHEMBL3627612, “Hirsutinolide Series Inhibit Stat3 Activity, Alter GCN1, MAP1B, Hsp105, G6PD, Vimentin, TrxR1, and Importin α-2 Expression, and Induce Antitumor Effects against Human Glioma” (J Med Chem, 2015).
Calls of active or inactive are those of the source. The calls are words filed in the database; no cut-off is given here.

What was measured:
SF-295 [1] = experiment: Antiproliferative activity against human SF295 cells at 5 uM for 72 hrs by cyquant assay; type: functional, cell-based
[2] = Cytotoxicity against mouse NIH/3T3 cells at 5uM after 72 hrs by cyquant cells; type: cell-based; settings: nih3t3, 72 h
Summary of the method: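 CyQuant proliferation assay after 72 h compound exposure of cultured cells; relative viability normalized to DMSO-treated control; IC50 values derived. Glioma lines grown in RPMI or DMEM with 10% FBS and 1% nonessential amino acids.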

SF-295 [3] = experiment: Anticlonogenic activity against human SF295 cells for 72 hrs by crystal-violet staining based assay; type: functional, cell-based
[4] = Cytotoxicity against mouse NIH/3T3 cells assessed as colony survival at 1 to 5 uM for 72 hrs measured after 1 week by crystal-violet staining based assay; type: cell-based; settings: nih3t3, 5 µM
Summary of the method: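 Single-cell seeding at 250 cells per well; cells treated once the next day for 72 h with 0–5 μM compound, then grown until large colonies were visible (NIH3T3 1 week, MDA-MB-231 and U251MG 2 weeks, MCF-7 4 weeks). Colonies stained with crystal violet for 4 h, imaged and counted.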

Glioma cell [5] = experiment: Effect on cell morphology in human Glioma (G22) patient derived xenograft cells assessed as 3D spheroids formation at 5 uM for 24 hrs measured after 48 hrs by inverted fluorescence microscope analysis; type: functional
Summary of the method: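 G22 patient-derived xenograft glioma cells seeded at 1,000 cells/well in ultra-low-binding round-bottom wells, grown 48 h into 3D spheroids, then treated once with 5 μM compound or DMSO; matrigel added after 24 h. Spheroids imaged at 5× magnification on an inverted fluorescence microscope every 24 h for up to 120 h.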

[6] = biological target: Signal transducer and activator of transcription 1/ 3 (Mus musculus) (UniProt P42227+P42225); experiment: Inhibition of Stat1:Stat3 dimer DNA binding activity in EGF-stimulated mouse NIH3T3 nuclear extract expressing human EGFR assessed as residual activity at 5 uM preincubated for 30 mins followed by addition of radiolabeled probe hSIE for 30 mins by EMSA; type: cell-free
[7] = biological target: T1, Signal transducer and activator of transcription 1 (Mus musculus) (UniProt P42225); experiment: Inhibition of Stat1 dimer DNA binding activity in EGF-stimulated mouse NIH3T3 nuclear extract expressing human EGFR assessed as residual activity at 5 uM preincubated for 30 mins followed by addition of radiolabeled probe hSIE for 30 mins by EMSA
T1 sequence (whole entry): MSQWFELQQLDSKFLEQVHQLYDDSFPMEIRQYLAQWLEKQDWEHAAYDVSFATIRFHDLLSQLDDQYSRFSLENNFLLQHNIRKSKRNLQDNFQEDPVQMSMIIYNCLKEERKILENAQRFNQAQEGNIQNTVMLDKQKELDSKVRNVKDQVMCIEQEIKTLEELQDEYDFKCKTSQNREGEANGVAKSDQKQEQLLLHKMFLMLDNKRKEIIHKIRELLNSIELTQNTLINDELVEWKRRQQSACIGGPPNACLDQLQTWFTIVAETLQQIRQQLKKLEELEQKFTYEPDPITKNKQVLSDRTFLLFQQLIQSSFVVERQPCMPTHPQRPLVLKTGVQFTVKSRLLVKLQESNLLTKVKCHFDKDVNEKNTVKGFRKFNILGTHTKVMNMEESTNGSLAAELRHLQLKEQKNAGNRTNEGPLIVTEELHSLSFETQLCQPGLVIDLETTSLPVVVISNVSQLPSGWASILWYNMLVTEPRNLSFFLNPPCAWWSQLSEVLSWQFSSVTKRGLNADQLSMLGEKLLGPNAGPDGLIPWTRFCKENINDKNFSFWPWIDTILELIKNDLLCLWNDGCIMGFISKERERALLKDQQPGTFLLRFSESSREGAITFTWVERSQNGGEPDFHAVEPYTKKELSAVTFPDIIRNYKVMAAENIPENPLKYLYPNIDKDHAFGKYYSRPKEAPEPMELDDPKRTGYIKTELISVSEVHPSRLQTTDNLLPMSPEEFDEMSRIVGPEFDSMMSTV

NIH3T3 [8] = experiment: Inhibition of Stat5 dimer DNA binding activity in EGF-stimulated mouse NIH3T3 nuclear extract expressing human EGFR at 5 uM preincubated for 30 mins followed by addition of radiolabeled probe MGFe for 30 mins by EMSA; type: cell-free
[9] = biological target: T2, Signal transducer and activator of transcription 3 (Homo sapiens, UniProt P40763); experiment: Inhibition of Stat3 dimer DNA binding activity in human U251MG cells nuclear extract at 5 uM by EMSA using radiolabeled probe hSIE; type: cell-based; settings: U-251, TDE = time-dependent effect
Summary of the method: (§1)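 Sub-confluent U251MG or U373MG cells treated with compound (5 μM for 0–24 h, or 0–5 μM for 1.5 h). Stat3:DNA bands scanned, quantified and plotted against concentration to derive IC50. Controls were 0.025% DMSO.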

[10] = biological target: T2, Signal transducer and activator of transcription 3; experiment: Inhibition of Stat3 activity in human U251MG cells assessed as phosphorylated Stat3 level at 5 uM by immunoblot analysis; type: cell-based; settings: U-251, TDE = time-dependent effect
[11] = biological target: T2, Signal transducer and activator of transcription 3; experiment: Inhibition of Stat3 activity in human glioma (G22) patient-derived mouse xenograft cells assessed as phosphorylated Stat3 level at 5 uM after 3 hrs by immunoblot analysis
Summary of the method: (§2)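 Cultured G22 glioma patient-derived mouse xenograft cells (DMEM, 5–10% heat-inactivated FBS) treated with 5 μM compound for 0–24 h. Whole-cell lysates immunoblotted for pStat3, Stat3, GAPDH.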

[12] = biological target: T2, Signal transducer and activator of transcription 3; experiment: Inhibition of Stat3 activity in human glioma (G22) patient-derived mouse xenograft cells assessed as phosphorylated Stat3 level at 5 uM after 24 hrs by immunoblot analysis; summary of the method: as §2
Glioma cell [13] = experiment: Cytotoxicity against human Glioma (G22) patient-derived mouse xenograft cells at 5 uM after 24 hrs by cyquant assay; type: functional, cell-based
[14] = biological target: T2, Signal transducer and activator of transcription 3; experiment: Inhibition of Stat3 dimer DNA binding activity in human U251MG cells nuclear extract at 5 uM after 0.5 to 24 hrs by EMSA using radiolabeled probe hSIE; type: cell-based; settings: U-251; summary of the method: as §1
NIH3T3 [15] = experiment: Modulation of EGF-induced Stat5 phosphorylation in mouse NIH3T3 cells expressing human EGFR at 5 uM preincubated for 3 hrs followed by stimulation with 1 ug/ml EGF for 12 mins by immunoblot analysis; type: cell-based
Summary of the method: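 Whole-cell lysates of equal total protein from NIH3T3/hEGFR fibroblasts, pretreated with or without 5 μM compound (control 0.025% DMSO) for 3 h, then stimulated with 1 μg/ml EGF for 12 min. SDS-PAGE immunoblotting for pStat1/Stat1 and pStat5/Stat5 with β-actin or GAPDH loading controls. Representative of 2–4 independent determinations.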

U-251 = experiment: Effect on PTP1B expression in human U251MG cells at 5 uM after 0.5 to 24 hrs by immunoblot analysis; type: functional, cell-based
Summary of the method: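 U251MG cells treated with 5 μM compound for 0–24 h; whole-cell lysates of equal total protein immunoblotted. Controls were 0.025% DMSO-treated cells. Representative of 2–4 independent determinations.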

[16] = biological target: T2, Signal transducer and activator of transcription 3; experiment: Inhibition of orthovandate-induced Stat3 phosphorylation in human U251MG cells at 5 uM for 3 hrs by immunoblot analysis in presence of 10 to 300 uM orthovandate; type: cell-based; settings: U-251
Summary of the method: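 U251MG cells treated with 5 μM compound for 3 h without or with 10–300 μM Na3VO4. Whole-cell lysates of equal total protein immunoblotted for pStat3 and Stat3. Controls were 0.025% DMSO. Representative of 2–4 determinations.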

T2 sequence (P40763 whole entry): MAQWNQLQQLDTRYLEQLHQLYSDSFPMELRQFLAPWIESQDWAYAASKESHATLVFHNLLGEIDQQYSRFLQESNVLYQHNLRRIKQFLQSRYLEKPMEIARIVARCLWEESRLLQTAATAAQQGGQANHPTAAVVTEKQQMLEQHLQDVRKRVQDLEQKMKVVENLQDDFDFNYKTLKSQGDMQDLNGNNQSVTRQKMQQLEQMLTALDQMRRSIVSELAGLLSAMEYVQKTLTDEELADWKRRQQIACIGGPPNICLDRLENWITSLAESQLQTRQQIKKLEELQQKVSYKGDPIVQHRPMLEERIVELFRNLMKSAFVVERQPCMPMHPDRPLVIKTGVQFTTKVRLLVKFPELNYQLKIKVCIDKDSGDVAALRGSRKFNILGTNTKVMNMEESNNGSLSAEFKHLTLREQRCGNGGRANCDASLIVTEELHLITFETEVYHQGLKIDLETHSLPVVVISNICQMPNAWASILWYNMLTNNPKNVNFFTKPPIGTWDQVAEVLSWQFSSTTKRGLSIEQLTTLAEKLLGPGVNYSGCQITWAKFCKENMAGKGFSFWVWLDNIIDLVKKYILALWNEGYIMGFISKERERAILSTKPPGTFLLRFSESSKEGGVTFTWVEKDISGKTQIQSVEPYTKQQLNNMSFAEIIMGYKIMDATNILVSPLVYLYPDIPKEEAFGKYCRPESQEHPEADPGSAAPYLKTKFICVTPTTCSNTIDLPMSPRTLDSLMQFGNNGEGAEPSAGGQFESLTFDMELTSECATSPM

SMILES | inhibition (SF-295 [1]) | Activity [2] | Activity (SF-295 [3]) | Activity [4] | Activity (Glioma cell [5]) | Activity [6] [%] | Activity [7] [%] | inhibition (NIH3T3 [8]) | inhibition [9] | inhibition [10] | inhibition [11] | inhibition [12] | Activity (Glioma cell [13]) | inhibition [14] | inhibition (NIH3T3 [15]) | Activity (U-251) | inhibition [16]
C/C=C(\C)C(=O)OCC1=C2/C(=C\[C@@]3(C)CC[C@](O)(O3)[C@H](C)C[C@@H]2O)OC1=O | Active | Non-toxic | Dose-dependent effect | Toxic | Active | 18 | 36 | inactive | tde | tde | Active | inactive | Active | Active | inactive | inactive | Active
C/C=C(\C)C(=O)O[C@H]1C[C@@H](C)[C@]2(O)CC[C@](C)(/C=C3/OC(=O)C(COC(C)=O)=C31)O2 | Active | Toxic | Dose-dependent effect | Toxic | Active | 67 | 68 | inactive | tde | tde | Active | inactive | Active | Active | inactive | inactive | Active
C/C=C(\C)C(=O)O[C@H]1C[C@@H](C)[C@]2(OC)CC[C@](C)(/C=C3/OC(=O)C(COC(C)=O)=C31)O2 | inactive | Toxic | Dose-dependent effect | Toxic | Active | 42 | 49 | inactive | tde | tde | Active | inactive | Active | Active | inactive | inactive | Active
